Results from ChEMBL document CHEMBL1134741, “Synthesis and preliminary pharmacological evaluation of coumestans with different patterns of oxygenation” (Bioorg Med Chem Lett, 2001).
pIC50: −log10 of the molar value.

Experiments:
[1] = biological target: GABA-A receptor; anion channel; experiment: Inhibition of [3H]flunitrazepam binding to rat brain synaptosomes; type: subcellular
Method in brief: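 Crude rat brain synaptosomes (200 µg protein; cerebellum and brainstem removed) were incubated with 0.2 nM [3H]-flunitrazepam in buffered Krebs solution for 90 min at 4 °C.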

Rattus norvegicus = species: Rattus norvegicus; experiment: Tested for the inhibitory activity against rat kidney Na+, K+-ATPase; type: functional
Method in brief: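 Na+,K+-ATPase was taken from partially purified rat kidney microsomes. Inhibition was measured by phosphate release (Fiske–Subbarow) using 1.2 mM ATP.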

Bothrops jararacussu = experiment: (§1) Concentration required to antagonise the creatine kinase release induced by Bothrops jararacussu venom; type: functional, organism-based
[2] = Tested for antimyotoxic activity of the compound; type: functional
P06732 = experiment: as §1; type: functional
[3] = biological target: T1, Polyunsaturated fatty acid 5-lipoxygenase (Homo sapiens, UniProt P09917); experiment: Tested for the inhibitory activity against 5-lipoxygenase
T1 sequence (P09917 whole entry): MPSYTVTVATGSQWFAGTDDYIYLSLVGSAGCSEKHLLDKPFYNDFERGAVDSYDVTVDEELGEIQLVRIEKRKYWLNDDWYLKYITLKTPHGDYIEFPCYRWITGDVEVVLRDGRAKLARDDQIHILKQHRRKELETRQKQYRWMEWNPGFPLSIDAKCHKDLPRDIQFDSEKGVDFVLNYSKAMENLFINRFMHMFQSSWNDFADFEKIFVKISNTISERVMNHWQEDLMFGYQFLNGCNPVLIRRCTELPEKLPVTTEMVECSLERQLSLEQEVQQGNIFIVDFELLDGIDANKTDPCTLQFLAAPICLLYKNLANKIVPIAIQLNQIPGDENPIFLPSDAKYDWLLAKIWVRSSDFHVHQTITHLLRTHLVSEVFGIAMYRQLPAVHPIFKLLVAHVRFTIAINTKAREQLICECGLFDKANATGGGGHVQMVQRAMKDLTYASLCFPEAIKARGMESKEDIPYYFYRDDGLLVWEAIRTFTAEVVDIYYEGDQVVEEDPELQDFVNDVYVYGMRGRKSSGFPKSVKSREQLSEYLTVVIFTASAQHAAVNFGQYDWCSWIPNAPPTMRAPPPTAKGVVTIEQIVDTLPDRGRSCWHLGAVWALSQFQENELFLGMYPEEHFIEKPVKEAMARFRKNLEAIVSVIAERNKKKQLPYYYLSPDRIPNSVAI

Sequence of P06732 (P06732 whole entry): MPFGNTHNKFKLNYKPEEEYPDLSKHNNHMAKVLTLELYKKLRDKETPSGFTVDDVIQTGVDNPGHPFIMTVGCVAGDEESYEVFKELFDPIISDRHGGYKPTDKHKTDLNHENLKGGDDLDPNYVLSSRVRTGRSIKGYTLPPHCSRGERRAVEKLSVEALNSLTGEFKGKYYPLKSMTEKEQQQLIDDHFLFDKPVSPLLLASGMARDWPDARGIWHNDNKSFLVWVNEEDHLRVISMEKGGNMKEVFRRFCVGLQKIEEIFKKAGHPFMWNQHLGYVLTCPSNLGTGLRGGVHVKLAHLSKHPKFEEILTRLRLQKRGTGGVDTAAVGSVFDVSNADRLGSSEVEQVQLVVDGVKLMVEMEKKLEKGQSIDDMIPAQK

| SMILES | pIC50 [1] | pIC50 (Rattus norvegicus) | Concentration (P06732) [µM] | other results |
| --- | --- | --- | --- | --- |
| COc1cc2oc(=O)c3c4cc(O)c(O)cc4oc3c2cc1O | < 4.00 | 6.30 |  | Concentration (Bothrops jararacussu): 30 µM; pIC50 [2]: 6.00 |
| O=c1oc2cc(O)ccc2c2oc3cc4c(cc3c12)OCO4 |  |  | 30 |  |
| COc1cc(O)c2c(c1)oc(=O)c1c3cc(O)c(O)cc3oc21 [WEDELOLACTONE] | 5.70 | 6.15 |  | pIC50 [3]: 5.60 |
| COc1cc2oc(=O)c3c4cc(OC)c(O)cc4oc3c2cc1O |  |  | 30 |  |
| COc1cc2oc3c4ccc(O)cc4oc(=O)c3c2cc1O |  |  | 30 |  |
| O=c1oc2cc(O)ccc2c2oc3cc(O)c(O)cc3c12 |  |  | 30 |  |
